# Rows were chosen to be rich in hits. Some 3.1% of all compounds tested hit in one or more screens of this group.
# LEDGF integ inh: blocks HIV-1 LEDGF/p75-dependent DNA integration | TR-FRET IN-LEDGF/p75 DNA integration, Eu/Cy5 | inhibition, % at 3.7 µM | actives 0.64% (n = 370,000);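 active = inhibition above the screen-wide mean plus 3 SD, cut at about 13% in these data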;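 note: signal is the Cy5 over europium emission ratio at 671 and 618 nm; 0% = plate median of compound wells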
# ATG4B inh: ATG4B (human) cysteine protease inhibition; actives 0.51% (n = 340,000); ATG4B cleavage of LC3-PLA2, NBD-HPC fluorescence, 1 h; AID 504462; inhibition, % at 8.33 µM; in the data active = inhibition above about 40%
# CSN deneddyl inh: CSN deneddylation inhibition | actives 0.38% (n = 360,000) | Q92905 | inhibition, % at 12.5 µM | Purified CSN, SCF-Nedd8-OG deneddylation, fluorescence polarization;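 active = pattern-corrected inhibition above about 35%, with an unprinted fluorescence ratio check between 0.5 and 1.5, limit read from the data, passing the limit was not always enough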;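 note: 0% = enzyme with substrate and 100% = substrate without enzyme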
#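 Detection – fluorescence polarization · System – HEK293T-derived human Csn5 enzyme · Controls – substrate-only high control, full reaction low control · Timing – 90 min, room temperature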
# MBD2 DNA inh: MBD2-methylated oligo binding inhibition; TR-FRET, MBD2 binding to methylated oligonucleotide; AID 686964; actives 0.31% (n = 370,000); inhibition, % at 4.4 µM; Q9UBB5; in the data active = inhibition above about 13%
# rCAG binder: r(CAG) repeat RNA binding; TO-PRO-1 dye displacement fluorescence; inhibition, % at 3 µM; actives 1.3% (n = 370,000); AID 651821;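 active = inhibition above the plate cutoff, the mean of all test compounds on that plate plus 3 SD, cut at about 35% in these data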;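 note: 0% = DMSO alone and 100% = 100 µM mitoxantrone as full dye displacement; higher means more dye released from RNA so lower well fluorescence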
# UHRF1 binding: human UHRF1 methylated DNA binding inhibitors; Q96T88; UHRF1 binding to methylated oligo, TR-FRET; inhibition, % at 4.4 µM; actives 0.75% (n = 370,000); AID 687016; in the data active = inhibition above about 21%;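 note: UHRF1 SRA domain binding a hemimethylated CpG hairpin DNA probe; 0% = median of test compound wells and 100% = reference inhibitor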
# Target sequence (Q96T88 whole entry, looked up, the tested form may be a part): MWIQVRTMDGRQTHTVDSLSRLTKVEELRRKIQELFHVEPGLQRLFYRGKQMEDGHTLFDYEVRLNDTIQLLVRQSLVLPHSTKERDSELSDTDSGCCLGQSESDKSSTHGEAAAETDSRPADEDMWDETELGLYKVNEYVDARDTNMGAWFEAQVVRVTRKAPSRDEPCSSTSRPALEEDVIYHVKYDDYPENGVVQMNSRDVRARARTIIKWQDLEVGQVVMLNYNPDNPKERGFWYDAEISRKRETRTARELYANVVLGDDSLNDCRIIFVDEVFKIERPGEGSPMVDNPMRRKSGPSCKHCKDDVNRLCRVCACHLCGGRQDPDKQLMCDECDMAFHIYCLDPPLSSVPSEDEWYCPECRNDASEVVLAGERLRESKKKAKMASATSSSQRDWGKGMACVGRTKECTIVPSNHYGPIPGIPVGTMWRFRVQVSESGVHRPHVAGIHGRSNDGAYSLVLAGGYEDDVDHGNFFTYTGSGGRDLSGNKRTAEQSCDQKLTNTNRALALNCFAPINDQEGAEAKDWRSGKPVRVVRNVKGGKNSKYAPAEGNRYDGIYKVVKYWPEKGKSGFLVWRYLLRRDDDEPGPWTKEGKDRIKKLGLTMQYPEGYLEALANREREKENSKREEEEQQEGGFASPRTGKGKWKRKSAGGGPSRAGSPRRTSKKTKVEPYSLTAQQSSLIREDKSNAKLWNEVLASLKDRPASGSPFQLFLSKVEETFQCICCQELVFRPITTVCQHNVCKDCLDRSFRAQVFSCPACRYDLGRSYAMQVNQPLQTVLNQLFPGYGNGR
# * marks the source's active call; other numbers are inactive results; · = no result shown; + = active, no number.
SMILES,LEDGF integ inh,ATG4B inh,CSN deneddyl inh,MBD2 DNA inh,rCAG binder,UHRF1 binding
CC(=O)c1ccc(S(=O)(=O)Nc2ccc(C(=O)NCC(c3cccs3)N3CCOCC3)cc2)cc1 (stereo unspecified),1.1,5.6,3.5,2.9,5.0,-2.6
Cc1ncc(CO)c(/C=N/NC(=O)c2cc(Br)ccc2O)c1O,-7.7,-5.1,11.6,0.3,6.2,24.3*
O=C(NCc1ccccc1)c1ccc(CS(=O)Cc2cccc(Cl)c2)o1 (stereo unspecified),-3.2,·,-2.9,0.2,1.4,-0.3
O=C(Nc1ccc(Cl)cc1Cl)OC1CCC12CCC(c1ccccc1)CC2 (stereo unspecified),1.6,·,·,2.9,·,5.0
CCc1cccc(CC)c1NC(=O)C1SC(=Nc2ccccc2C)C(c2nc3ccccc3s2)=C1N (stereo unspecified),-1.8,-10.7,1.3,-3.7,42.1*,-1.8
Fc1ccc(NC(=S)NCCc2ccc(Cl)cc2)cc1,2.2,-0.7,-13.0,3.1,-0.5,2.4
CN1CCN(S(=O)(=O)c2cccc(C(=O)N3CCN(c4ccccc4)CC3)c2)CC1,-2.2,-0.7,-7.7,4.3,-0.2,49.2*
COc1cccc(NC(=O)Nc2c(-c3ccc(F)cc3)nc3ncccn23)c1,-2.0,·,·,0.4,4.9,0.7
FC(F)(F)c1cc(Cl)c2nc(-c3ccco3)c(Cc3ccccc3C(F)(F)F)n2c1,8.0,·,17.2,5.3,58.4*,21.1*
COc1cccc(NC(=O)C2CCCN2C(=O)NC2CCC(C)CC2)c1 (stereo unspecified),-3.2,·,·,-3.8,1.2,-1.8
O=C(CCNC(=O)c1ccc(Br)cc1)Nc1cccc(S(=O)(=O)N2CCCC2)c1,-3.6,-9.5,-2.3,8.7,6.3,36.4*
O=C(NCc1cccnc1)c1cccs1,4.3,-6.7,-3.2,8.4,-1.1,22.3*
COc1ccc(/C=C/C(=O)O/N=C(\N)c2ccccn2)cc1OC,-1.4,0.7,-0.8,-7.1,1.5,-4.5
Cc1cccc(C)c1NC(=O)c1cn(-c2ccccc2)nc1-c1ccccc1,5.6,29.9,-1.9,-10.5,0.2,-0.1
COc1ccc(-c2ocnc2C(=O)Nc2ccc(N3CCOCC3)cc2N2CCOCC2)cc1OC,-4.5,-7.8,2.2,2.1,0.5,1.2
O=C1NC[C@@H](Cc2ccc(O)cc2)N(CCc2cc(C(F)(F)F)cc(C(F)(F)F)c2)C1=O,1.6,·,98.2*,-6.7,0.3,0.2
O=C(O)c1ccc(Cn2cnc3scc(-c4ccccc4)c3c2=O)cc1,-3.8,5.1,0.9,6.2,7.3,4.0
Cc1ccc(Cc2c(-c3ccc(C)cc3)nc3ccc(Br)cn23)cc1,7.4,·,5.6,0.2,20.7,21.7*
COCCN1CC(CNC(=O)c2cc(COc3ccc(C)c(C)c3)on2)CC1=O (stereo unspecified),-1.2,-7.5,2.7,7.2,-2.6,20.9*
CCCCC1=CC2=CC(=O)C(C)(OC(=O)c3cccs3)C(=O)C2=CO1 (stereo unspecified),-1.0,25.2,23.1,-1.6,36.6*,-3.0
O=C(COC(=O)c1ccccc1Nc1ccccc1)NCc1ccco1,-2.9,-8.9,-2.3,-1.1,-2.5,20.9*
COc1ccc(/C=C(\C#N)C(=O)NCCc2ccccc2)cc1OCc1ccccc1,0.7,-2.2,-14.1,-2.3,-0.9,-1.6
CCOC(=O)/C=c1\s/c(=C\c2ccc3cc(OC)ccc3c2)c(=O)n1CC(=O)NCc1ccc2c(c1)OCO2,-2.1,8.3,59.8*,-0.3,15.8,4.0
COc1ccc(Cn2c(NC(=O)c3ccccc3)nc(Cc3ccccc3)c2-c2ccccc2)cc1,5.7,·,·,2.1,6.8,-1.9
CS(=O)(=O)N(Cc1ccccc1)c1ccc(C(=O)N2CCN(c3cccc(Cl)c3)CC2)cc1,·,56.5*,-0.7,·,·,·
C=CCN1[C@H](CO)[C@H](c2ccc(Br)cc2)[C@@H]1C#N,2.9,·,·,-2.8,1.8,2.7
COc1ccccc1-c1ocnc1C(=O)Nc1ccc(N2CCOCC2)cc1N1CCOCC1,-0.8,-4.9,5.9,-5.0,-6.7,73.8*
COc1ccc(C(=O)Nn2c(CC(C)C)nc3cc(OC)c(OC)cc3c2=O)c(OC)c1,-4.8,-10.5,-4.5,2.4,-2.6,34.3*
CC1=NN(c2nc(-c3ccccc3)cs2)C(=O)C1,2.6,-6.5,3.0,-4.5,68.2*,-5.6
COc1ccc(C=NNC(=O)c2cc(-c3ccc(C)c(C)c3)n[nH]2)cc1OCc1ccccc1,9.2,·,·,-0.9,15.5,-1.7

# Screening data as filed in PubChem BioAssay.
